In ChEMBL document CHEMBL3102805, “Truncated Orexin Peptides: Structure-Activity Relationship Studies” (ACS Med Chem Lett, 2013):
Where a SMILES comes first, the peptide text is derived from it.

Legend:
Homo sapiens = species: Homo sapiens; assay: Selectivity ratio of EC50 for human OX2 receptor to EC50 for human OX1 receptor
Orexin receptor type 2 = biological target: T1, Orexin receptor type 2 (Homo sapiens, UniProt O43614); assay: Agonist activity at human OX2 receptor overexpressed in CHO-RD-HGA16 cells assessed as calcium mobilization after 15 mins by fluorescence assay; format: functional, cell-based
T1 sequence (O43614 whole entry): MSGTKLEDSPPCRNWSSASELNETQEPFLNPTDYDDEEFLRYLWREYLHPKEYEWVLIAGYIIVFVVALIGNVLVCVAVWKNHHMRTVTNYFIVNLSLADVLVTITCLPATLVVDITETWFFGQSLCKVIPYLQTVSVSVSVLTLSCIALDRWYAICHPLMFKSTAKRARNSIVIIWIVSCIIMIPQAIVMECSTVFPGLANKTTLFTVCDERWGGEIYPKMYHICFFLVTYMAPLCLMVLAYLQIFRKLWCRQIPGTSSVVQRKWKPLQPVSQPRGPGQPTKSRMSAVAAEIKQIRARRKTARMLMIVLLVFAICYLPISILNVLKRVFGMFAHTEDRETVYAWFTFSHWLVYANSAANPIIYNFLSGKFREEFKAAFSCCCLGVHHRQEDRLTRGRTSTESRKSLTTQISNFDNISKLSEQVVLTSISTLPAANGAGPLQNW

[1] = biological target: T2, Orexin/Hypocretin receptor type 1 (Homo sapiens, UniProt O43613); assay: Agonist activity at human OX1 receptor overexpressed in CHO-RD-HGA16 cells assessed as calcium mobilization after 15 mins by fluorescence assay; format: functional, cell-based
T2 sequence (O43613 whole entry): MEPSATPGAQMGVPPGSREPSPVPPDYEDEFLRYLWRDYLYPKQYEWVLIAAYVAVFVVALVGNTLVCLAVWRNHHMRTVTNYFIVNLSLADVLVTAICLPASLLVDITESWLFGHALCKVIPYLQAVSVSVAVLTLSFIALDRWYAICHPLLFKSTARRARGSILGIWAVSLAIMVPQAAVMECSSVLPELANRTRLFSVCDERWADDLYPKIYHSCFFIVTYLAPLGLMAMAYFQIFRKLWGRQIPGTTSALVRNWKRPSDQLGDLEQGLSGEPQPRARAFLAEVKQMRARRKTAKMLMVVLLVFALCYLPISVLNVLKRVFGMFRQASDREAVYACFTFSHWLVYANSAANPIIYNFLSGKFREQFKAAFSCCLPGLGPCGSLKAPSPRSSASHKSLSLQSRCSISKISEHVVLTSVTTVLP
How it was run: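 EC50 from 8-point half-log concentration-response curves. Values are means of at least three independent experiments in duplicate, with SEM, or means of two independent duplicate experiments.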

| Ratio EC50 (Homo sapiens) | EC50 (Orexin receptor type 2) [nM] | EC50 [1] [nM] | Structure (SMILES) |
| --- | --- | --- | --- |
| 0.4 | 610 | 1560 | CC[C@H](C)[C@H](NC(=O)CNC(=O)[C@H](C)NC(=O)[C@H](C)NC(=O)[C@H](Cc1cnc[nH]1)NC(=O)[C@H](CC(N)=O)NC(=O)CNC(=O)[C@H](C)NC(=O)CNC(=O)[C@@H](Cc1cnc[nH]1)NC(=O)[C@H](CC(C)C)NC(=O)[C@H](CC(C)C)NC(=O)[C@H](CCC(=O)O)NC(=O)[C@@H](N)Cc1ccc(O)cc1)C(=O)N[C@@H](CC(C)C)C(=O)N[C@H](C(=O)N[C@@H](CC(C)C)C(N)=O)[C@@H](C)O |
| 0.6 | 1920 | 3070 | CC[C@H](C)[C@H](NC(=O)CNC(=O)[C@H](C)NC(=O)[C@H](C)NC(=O)[C@H](Cc1cnc[nH]1)NC(=O)[C@H](CC(N)=O)NC(=O)CNC(=O)[C@@H](C)NC(=O)CNC(=O)[C@H](Cc1cnc[nH]1)NC(=O)[C@H](CC(C)C)NC(=O)[C@H](CC(C)C)NC(=O)[C@H](CCC(=O)O)NC(=O)[C@@H](N)Cc1ccc(O)cc1)C(=O)N[C@@H](CC(C)C)C(=O)N[C@H](C(=O)N[C@@H](CC(C)C)C(N)=O)[C@@H](C)O |
| 2.4 | 3220 | 1360 | CC[C@H](C)[C@H](NC(=O)CNC(=O)[C@H](C)NC(=O)[C@H](C)NC(=O)[C@H](Cc1cnc[nH]1)NC(=O)[C@H](CC(N)=O)NC(=O)CNC(=O)[C@H](C)NC(=O)CNC(=O)[C@H](Cc1cnc[nH]1)NC(=O)[C@H](CC(C)C)NC(=O)[C@H](CC(C)C)NC(=O)[C@H](CCC(=O)O)NC(=O)[C@H](N)Cc1ccc(O)cc1)C(=O)N[C@@H](CC(C)C)C(=O)N[C@H](C(=O)N[C@@H](CC(C)C)C(N)=O)[C@@H](C)O |
| 5.6 | 439 | 78.9 | CC[C@H](C)[C@H](NC(=O)CNC(=O)[C@H](C)NC(=O)[C@H](C)NC(=O)[C@H](Cc1cnc[nH]1)NC(=O)[C@H](CC(N)=O)NC(=O)CNC(=O)[C@H](C)NC(=O)CNC(=O)[C@H](Cc1cnc[nH]1)NC(=O)[C@H](CC(C)C)NC(=O)[C@H](CC(C)C)NC(=O)[C@H](C)NC(=O)[C@@H](N)Cc1ccc(O)cc1)C(=O)N[C@@H](CC(C)C)C(=O)N[C@H](C(=O)N[C@@H](CC(C)C)C(N)=O)[C@@H](C)O (H-YALLHGAGNHAAGILTL-NH2) |
| 0.7 | 99.3 | 144 | CC[C@H](C)[C@H](NC(=O)CNC(=O)[C@H](C)NC(=O)[C@H](C)NC(=O)[C@H](Cc1cnc[nH]1)NC(=O)[C@H](CC(N)=O)NC(=O)CNC(=O)[C@H](CO)NC(=O)[C@H](C)NC(=O)[C@H](CCC(N)=O)NC(=O)[C@H](CC(C)C)NC(=O)[C@H](CC(C)C)NC(=O)[C@H](CCCNC(=N)N)NC(=O)[C@H](CCC(N)=O)NC(=O)[C@H](CC(C)C)NC(=O)[C@@H](N)CCCNC(=N)N)C(=O)N[C@@H](CC(C)C)C(=O)N[C@H](C(=O)N[C@@H](CCSC)C(N)=O)[C@@H](C)O (H-RLQRLLQASGNHAAGILTM-NH2) |
| 0.5 | 1580 | 3060 | CC[C@H](C)[C@H](NC(=O)CNC(=O)[C@H](C)NC(=O)[C@H](C)NC(=O)[C@H](C)NC(=O)[C@H](CC(N)=O)NC(=O)CNC(=O)[C@H](C)NC(=O)CNC(=O)[C@H](Cc1cnc[nH]1)NC(=O)[C@H](CC(C)C)NC(=O)[C@H](CC(C)C)NC(=O)[C@H](CCC(=O)O)NC(=O)[C@@H](N)Cc1ccc(O)cc1)C(=O)N[C@@H](CC(C)C)C(=O)N[C@H](C(=O)N[C@@H](CC(C)C)C(N)=O)[C@@H](C)O (H-YELLHGAGNAAAGILTL-NH2) |
| 1.3 | 1360 | 1040 | CC[C@H](C)[C@H](NC(=O)CNC(=O)[C@H](C)NC(=O)[C@H](C)NC(=O)[C@H](Cc1cnc[nH]1)NC(=O)[C@H](CC(N)=O)NC(=O)[C@H](C)NC(=O)[C@H](C)NC(=O)CNC(=O)[C@H](Cc1cnc[nH]1)NC(=O)[C@H](CC(C)C)NC(=O)[C@H](CC(C)C)NC(=O)[C@H](CCC(=O)O)NC(=O)[C@@H](N)Cc1ccc(O)cc1)C(=O)N[C@@H](CC(C)C)C(=O)N[C@H](C(=O)N[C@@H](CC(C)C)C(N)=O)[C@@H](C)O (H-YELLHGAANHAAGILTL-NH2) |
| 0.7 | 947 | 1380 | CC[C@H](C)[C@H](NC(=O)CNC(=O)[C@H](C)NC(=O)[C@H](C)NC(=O)[C@H](Cc1c[nH]cn1)NC(=O)[C@H](CC(N)=O)NC(=O)CNC(=O)[C@H](C)NC(=O)CNC(=O)[C@H](Cc1c[nH]cn1)NC(=O)[C@H](CC(C)C)NC(=O)[C@@H](N)CC(C)C)C(=O)N[C@@H](CC(C)C)C(=O)N[C@H](C(=O)N[C@@H](CC(C)C)C(N)=O)[C@@H](C)O (H-LLHGAGNHAAGILTL-NH2) |
| 3.4 | 1440 | 422 | CC[C@H](C)[C@H](NC(=O)CNC(=O)[C@H](C)NC(=O)[C@H](C)NC(=O)[C@H](Cc1cnc[nH]1)NC(=O)[C@H](CC(N)=O)NC(=O)CNC(=O)[C@H](C)NC(=O)[C@H](C)NC(=O)[C@H](Cc1cnc[nH]1)NC(=O)[C@H](CC(C)C)NC(=O)[C@H](CC(C)C)NC(=O)[C@H](CCC(=O)O)NC(=O)[C@@H](N)Cc1ccc(O)cc1)C(=O)N[C@@H](CC(C)C)C(=O)N[C@H](C(=O)N[C@@H](CC(C)C)C(N)=O)[C@@H](C)O (H-YELLHAAGNHAAGILTL-NH2) |
| 1.4 | 1610 | 1130 | CC[C@H](C)[C@H](NC(=O)CNC(=O)[C@H](C)NC(=O)[C@H](C)NC(=O)[C@H](Cc1cnc[nH]1)NC(=O)[C@H](CC(N)=O)NC(=O)CNC(=O)[C@H](C)NC(=O)CNC(=O)[C@H](Cc1cnc[nH]1)NC(=O)[C@@H]1CCCN1C(=O)[C@H](CC(C)C)NC(=O)[C@H](CCC(=O)O)NC(=O)[C@@H](N)Cc1ccc(O)cc1)C(=O)N[C@@H](CC(C)C)C(=O)N[C@H](C(=O)N[C@@H](CC(C)C)C(N)=O)[C@@H](C)O (H-YELPHGAGNHAAGILTL-NH2) |
| 0.3 | 1760 | 5700 | CC[C@H](C)[C@H](NC(=O)CNC(=O)[C@H](C)NC(=O)[C@H](C)NC(=O)[C@@H](Cc1cnc[nH]1)NC(=O)[C@H](CC(N)=O)NC(=O)CNC(=O)[C@H](C)NC(=O)CNC(=O)[C@H](Cc1cnc[nH]1)NC(=O)[C@H](CC(C)C)NC(=O)[C@H](CC(C)C)NC(=O)[C@H](CCC(=O)O)NC(=O)[C@@H](N)Cc1ccc(O)cc1)C(=O)N[C@@H](CC(C)C)C(=O)N[C@H](C(=O)N[C@@H](CC(C)C)C(N)=O)[C@@H](C)O |
| 2.4 | 7850 | 3230 | CC[C@H](C)[C@H](NC(=O)CNC(=O)[C@H](C)NC(=O)[C@H](C)NC(=O)[C@H](Cc1cnc[nH]1)NC(=O)[C@H](CC(N)=O)NC(=O)CNC(=O)[C@H](C)NC(=O)CNC(=O)[C@H](Cc1cnc[nH]1)NC(=O)[C@H](C)NC(=O)[C@H](CC(C)C)NC(=O)[C@H](CCC(=O)O)NC(=O)[C@@H](N)Cc1ccc(O)cc1)C(=O)N[C@@H](CC(C)C)C(=O)N[C@H](C(=O)N[C@@H](CC(C)C)C(N)=O)[C@@H](C)O (H-YELAHGAGNHAAGILTL-NH2) |
| 8.9 | 1890 | 212 | CC[C@H](C)[C@H](NC(=O)CNC(=O)[C@H](C)NC(=O)[C@H](C)NC(=O)[C@H](Cc1cnc[nH]1)NC(=O)[C@H](CC(N)=O)NC(=O)CNC(=O)[C@H](C)NC(=O)CNC(=O)[C@H](Cc1cnc[nH]1)NC(=O)[C@H](CC(C)C)NC(=O)[C@H](C)NC(=O)[C@H](CCC(=O)O)NC(=O)[C@@H](N)Cc1ccc(O)cc1)C(=O)N[C@@H](CC(C)C)C(=O)N[C@H](C(=O)N[C@@H](CC(C)C)C(N)=O)[C@@H](C)O (H-YEALHGAGNHAAGILTL-NH2) |
| 2.5 | 4820 | 1910 | CC[C@H](C)[C@H](NC(=O)CNC(=O)[C@H](C)NC(=O)[C@H](C)NC(=O)[C@H](Cc1cnc[nH]1)NC(=O)[C@H](CC(N)=O)NC(=O)CNC(=O)[C@H](C)NC(=O)CNC(=O)[C@H](Cc1cnc[nH]1)NC(=O)[C@H](CC(C)C)NC(=O)[C@H](CC(C)C)NC(=O)[C@H](CCC(=O)O)NC(=O)[C@H](C)N)C(=O)N[C@@H](CC(C)C)C(=O)N[C@H](C(=O)N[C@@H](CC(C)C)C(N)=O)[C@@H](C)O (H-AELLHGAGNHAAGILTL-NH2) |
| 1.2 | 1010 | 865 | CC[C@H](C)[C@H](NC(=O)CNC(=O)[C@H](C)NC(=O)[C@H](C)NC(=O)[C@H](Cc1cnc[nH]1)NC(=O)[C@H](CC(N)=O)NC(=O)CNC(=O)[C@H](C)NC(=O)CNC(=O)[C@H](Cc1cnc[nH]1)NC(=O)[C@H](CC(C)C)NC(=O)[C@@H]1CCCN1C(=O)[C@H](CCC(=O)O)NC(=O)[C@@H](N)Cc1ccc(O)cc1)C(=O)N[C@@H](CC(C)C)C(=O)N[C@H](C(=O)N[C@@H](CC(C)C)C(N)=O)[C@@H](C)O (H-YEPLHGAGNHAAGILTL-NH2) |
